# CHO-K1 Ca ag = nonselective activator or artifact in parental CHO-K1 cells | Fluo-8 calcium fluorescence; scaled to maximal ATP response, vehicle zero | activation, % at 3 µM | hit rate 0.48% among 360,000 | AID 602248; in the data active means activation above about 15%;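 further: untransfected CHO-K1 host cells lacking M1 receptor as counterscreen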
# CHO-K1 Ca antag = counter-screen for M1 antagonists: effect in parental CHO-K1 cells | ATP-induced calcium, Fluo-8 fluorescence | inhibition, % at 3 µM | hit rate 0.6% among 360,000;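 active means inhibition above a per-plate cutoff, the plate's mean sample inhibition plus 3 SD, cut at about 24% in these data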;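 further: 0% = DMSO plus EC80 ATP and 100% = DMSO alone without ATP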
# CHO-K1 Ca PAM = M1 PAM counterscreen hit in parental CHO-K1 cells; ATP EC20, Fluo-8 calcium fluorescence; 0% at ATP EC20, 100% at ATP max; activation, % at 3 µM; hit rate 0.02% among 360,000; AID 602247;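 active means activation above the run cutoff, the mean activation of all test compounds plus 3 SD, cut at about 40% in these data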;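 further: peak over basal fluorescence ratio in a 140 s read after ATP addition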
# OX1R antag-1 = antagonists of human orexin 1 receptor (OX1R); O43613; inhibition, % at 6.6 µM; hit rate 1.8% among 330,000; OX1R-expressing cells, FRET antagonist read-out; in the data active means inhibition mostly above about 38%, no sharp cut-off; inactive means mostly below about 40%;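 further: 0% = agonist challenge alone and 100% = reference antagonist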
# Target sequence (O43613 whole entry, looked up): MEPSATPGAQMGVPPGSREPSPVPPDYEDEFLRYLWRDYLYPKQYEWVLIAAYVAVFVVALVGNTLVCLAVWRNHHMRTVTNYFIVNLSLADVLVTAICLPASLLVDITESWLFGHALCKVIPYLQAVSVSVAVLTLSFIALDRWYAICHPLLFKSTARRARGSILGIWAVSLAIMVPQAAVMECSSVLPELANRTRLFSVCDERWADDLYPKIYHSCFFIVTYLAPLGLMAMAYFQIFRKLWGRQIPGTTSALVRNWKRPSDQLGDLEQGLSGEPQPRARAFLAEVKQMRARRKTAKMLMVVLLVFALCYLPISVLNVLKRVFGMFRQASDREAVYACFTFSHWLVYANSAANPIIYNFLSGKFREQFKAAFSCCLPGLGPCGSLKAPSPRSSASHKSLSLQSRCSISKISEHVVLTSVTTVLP
# CHO parental Ca = counter-screen: ATP calcium response change in parental CHO cells; parental CHO-K1, ATP-induced calcium, Fluo-8 fluorescence; inhibition, % at 5.6 µM; hit rate 0.63% among 330,000; AID 463079;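 active means inhibition above that plate's mean sample inhibition plus 3 SD, cut at about 26% in these data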;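 further: 0% = ATP-challenged DMSO wells and 100% = DMSO wells without ATP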
#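 Test system: untransfected parental CHO cell line; also added: ATP stimulus; dosing: 5.6 µM, single dose; signal: calcium-sensitive Fluo-8 fluorescence; measure: percent inhibition of ATP-evoked calcium rise, normalized to controls; benchmarks: low control ATP plus DMSO, high control DMSO only; replication: one well per compound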
# OX1R antag-2 = human HCRTR1 antagonism | O43613 | CHO/OX1R cells, Fluo-8 calcium fluorescence, orexin A | inhibition, % at 5 µM | hit rate 0.43% among 330,000 | AID 434989;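 active means inhibition above its plate's threshold, mean inhibition of all tested compounds on the plate plus 3 SD, cut at about 37% in these data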;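 further: 0% = orexin A challenge wells and 100% = SB-334867-A antagonist wells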
# OX1R HTRF conf = OX1R (human) antagonism, HTRF confirmed; inhibition, % at 6.6 µM; hit rate 49% among 1,800; OX1R-expressing cells, HTRF antagonist assay; shares compounds with OX1R antag-1; in the data active means inhibition above about 55%;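 further: CHO cells expressing OX1R stimulated with orexin A at about EC80; 0% = agonist challenge alone and 100% = reference antagonist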
# CHO-K1 HTRF = signal in parental CHO-K1 cells, OX1R antagonist counter-screen | shares compounds with OX1R antag-1 | HTRF counterscreen | inhibition, % at 6.6 µM | hit rate 48% among 1,800 | AID 493232; in the data active means inhibition above about 17%;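 further: 0% = agonist challenge with vehicle and 100% = vehicle alone without agonist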
# Active calls of the source: *; / = no result shown. Most compounds without a hit are left out; they make up all but 2.9% or so of the library.
SMILES,CHO-K1 Ca ag,CHO-K1 Ca antag,CHO-K1 Ca PAM,OX1R antag-1,CHO parental Ca,OX1R antag-2,OX1R HTRF conf,CHO-K1 HTRF
O=C(NCCN1CCOCC1)c1cccc(NS(=O)(=O)c2ccc(Br)cc2)c1,1,3,1,9,-4,-21,/,/
CC(=O)C1C(c2cccc(F)c2)c2c(n[nH]c2C)CC1(C)O (stereo not drawn),1,2,5,8,-5,2,/,/
Cc1nnc(N/N=C/c2ccc([N+](=O)[O-])cc2)n1N,3,-15,13,127*,3,-5,38,76*
O=[N+]([O-])C1=CC=C2C(=NC3(CCCCC3)N2O)C1=NCCO,0,-16,17,83*,-6,-2,73*,112*
CNC(=O)COC(=O)CNC(=O)c1cc(Cl)cc([N+](=O)[O-])c1,1,-17,10,89*,2,3,38,49*
COc1cccc(-c2nnc(SCC(=O)Nc3ccc4c(c3)OCCO4)n2Cc2ccco2)c1,3,-5,8,78*,-19,24,52,5
COc1ccc(-c2ccc(/C=C3/C(=N)N4C(C)=CSC4=NC3=O)o2)c([N+](=O)[O-])c1,5,-3,15,91*,-10,11,58*,18*
Cc1cn(CCOc2ccc(Cl)cc2)c(=O)[nH]c1=O,0,7,-4,6,-11,3,/,/
CCCC[n+]1ccc(-c2nc3ccc([N+](=O)[O-])cc3[nH]2)cc1,0,-2,8,113*,-5,-13,56*,80*
CCOC(=O)Cc1c[nH]c2ccccc12,0,9,8,16,-7,-14,/,/
O=C(O)c1ccc(NC2=C(Cl)C(=O)c3ccccc3C2=O)cc1,1,-5,14,84*,13,12,70*,34*
O=c1[nH]cnc2c1ncn2[C@@H]1O[C@H](COS(=O)(=O)O)[C@@H](O)[C@H]1O,1,-18,16,4,1,7,/,/
CC(C)c1ccc(NC(=O)CCCN2C(=S)NC(C)(C)CC2C)cc1 (stereo not drawn),0,1,-10,100*,-20,-29,16,10
O=S(=O)(c1cccc2nsnc12)N1CCN(c2ncccn2)CC1,2,-3,18,84*,-17,-16,25,20*
Cn1ncc2c(Nc3ccc4ccccc4c3)ncnc21,1,-5,16,78*,-17,-20,78*,2
O=C(NCc1cccs1)c1ccc(S(=O)(=O)N2CCOCC2)cc1,1,-14,17,18,-11,6,/,/
Cc1cc(C)c(S(=O)(=O)NCc2ccc3c(c2)OCO3)c(C)c1,1,5,-16,/,/,/,/,/
CCCN(CC(=O)NC(=O)NCc1ccccc1)CC(=O)Nc1ccc(F)c(F)c1F,1,-13,16,/,/,/,/,/
O=[N+]([O-])c1ccccc1Nc1cccc(F)c1,-1,0,2,/,/,/,/,/
Cc1ccccc1NC(=O)c1ccc2c(c1)OCCO2,0,4,-1,6,1,-10,/,/
CCOC(=O)c1c(=O)n(O)c2ccc(OC)cc2[n+]1[O-],3,-2,18,118*,4,14,30,62*
O=C(Nc1cccc2ccccc12)NC(Cc1ccccc1)C(=O)O (stereo not drawn),0,-5,13,8,16,5,/,/
N#CCSc1nc(-c2ccccc2)nc2ccccc12,0,0,-7,94*,-13,18,89*,5
CC(=O)Nc1c([N+](=O)[O-])cc2[nH]c(=O)[nH]c2c1[N+](=O)[O-],0,-1,19,185*,-3,-12,50,71*
O=C(NCc1ccco1)C(NS(=O)(=O)c1cccc2nsnc12)c1ccccc1 (stereo not drawn),0,8,-2,92*,-29,-28,61*,28*
SMILES,CHO-K1 Ca ag,CHO-K1 Ca antag,CHO-K1 Ca PAM,OX1R antag-1,CHO parental Ca,OX1R antag-2,OX1R HTRF conf,CHO-K1 HTRF
O=C(Nc1cccc(Cl)c1)c1cc(N=Nc2ccc([N+](=O)[O-])cc2Cl)ccc1O,9,-2,8,77*,14,21,57*,23*
N#Cc1cc([N+](=O)[O-])ccc1Oc1ccc(-c2nnco2)cc1,1,-12,-23,79*,6,-5,35,42*
COc1cc2sc(-c3ccc(S(C)(=O)=O)cc3)c(C#CCO)c2cc1OC,1,-1,0,16,-10,9,/,/
COc1ccccc1-n1cc(-c2ccccc2)c2c(=S)nc[nH]c21,3,-8,19,18,-14,0,/,/
O=C(c1ccccc1NS(=O)(=O)c1cccc([N+](=O)[O-])c1)N1CCCC1,1,-10,13,78*,-11,0,20,7
O=c1cc[nH]c2ccc([N+](=O)[O-])cc12,1,-3,15,122*,-13,1,51,61*
CCOc1cc(NCCN2CCOCC2)c([N+](=O)[O-])cc1OCC,0,18,-27,91*,-7,-26,38,49*
O=C(Nc1ncc([N+](=O)[O-])s1)C1CC(=O)N(c2ccc(F)cc2)C1 (stereo not drawn),4,-15,-14,26,16,-17,/,/
CCSc1ccc([C@@H]2[C@H]3C(=O)N(CC)C(=O)[C@H]3[C@]3(C(=O)OC)CCCCN23)cc1OC,-1,-9,-14,84*,-29,32,76*,7
CCOC(=O)C(=O)N=Nc1c(O)n(C)c2ccccc12,0,-11,16,183*,-6,-91,49,75*
N#CC1=C(N)Oc2c(oc(CO)cc2=O)C1c1ccsc1 (stereo not drawn),1,-14,16,92*,14,8,23,18*
CCc1ccc(OCCn2cccn2)cc1,0,-2,20,4,2,0,/,/
C=C[C@@H]1c2ccccc2N(S(=O)(=O)c2ccc(C)cc2)[C@H](c2ccc(C(=O)OC)cc2)C1(C#N)C#N,2,-5,5,12,-23,-14,/,/
O=C(NC(c1ccccc1)c1ccccc1)c1ccc(=O)[nH]n1,-1,7,-12,28,-15,-19,/,/
Cc1ccc(C(C)C)c(OCC(=O)c2c(O)c3ccccc3oc2=O)c1,0,2,-4,82*,-8,-14,36,2
COc1cccc(CNC(=O)C(=O)NCC(c2ccco2)N2CCOCC2)c1 (stereo not drawn),0,-7,8,10,-18,-11,/,/
O=C1c2cccc3cccc(c23)C(=O)N1c1ccncc1,0,-2,-3,111*,-15,-12,54,67*
Cc1cc(SCn2nnc3ccccc3c2=O)nc2ccccc12,0,-4,15,18,-11,1,/,/

# Screens (PubChem)
